Experimental data from ChEMBL document CHEMBL1134221, “RPR203494 a pyrimidine analogue of the p38 inhibitor RPR200765A with an improved in vitro potency” (Bioorg Med Chem Lett, 2001).

Experiments:
[1] = Stability (%) in rat liver microsomes; assay type: ADME; conditions: read-out: % turnover
[2] = Oral bioavailability in rat; assay type: ADME, organism-based; conditions: in vivo
Method in brief: (§1)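 Rat pharmacokinetics with the compound given alone: an iv arm at 1 mg/kg and an oral arm at 5 mg/kg. Plasma profiles give Cmax, Tmax, AUC, terminal half-life, total clearance and Vdss. Absolute oral bioavailability is derived by comparing the oral and iv exposures.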

[3] = Inhibitory concentration against lipopolysaccharide induced TNF-alpha release on human monocytes; assay type: functional
Method in brief: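 Adherent human monocytes (100,000 cells/well) are stimulated with LPS (10 ng/mL) for 18 h, with or without compound. Each experiment is run in quadruplicate. TNF-α is measured by sandwich ELISA, and EC50 is calculated for each compound.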

[4] = Inhibitory activity against lipopolysaccharide induced TNF-alpha release on human monocytes at a concentration of 300 nM; assay type: functional
MAP kinase p38 [5] = molecular target: T1, MAP kinase p38 (Mus musculus, UniProt P47811+O08911+Q9WUI1+Q9Z1B7); assay: Inhibition of murine Mitogen-activated protein kinase p38; assay type: protein assay
Method in brief: (§2)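 Mouse p38 enzyme at 40 ng/well, run 1 h at room temperature. ATF-2 substrate is coated onto plates. Buffer is 25 mM Hepes pH 7.7 with 25 mM MgCl2, 2 mM dithiothreitol, 1 mM sodium orthovanadate and ATP. Phospho-ATF-2 is detected with phospho-specific primary antibodies. IC50 is given as mean±SEM of repeat experiments (n=3).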

[6] = Maximum plasma concentration in Rat at a oral dose of 5 mg/kg; assay type: ADME, organism-based; design: dose 5 mg/kg, route oral; conditions: read-out: CPmax; method in brief: as §1
[7] = T max in Rat at a oral dose of 5 mg/kg; assay type: ADME, organism-based; design: dose 5 mg/kg, route oral; conditions: in vivo; method in brief: as §1
[8] = Volume distribution after intravenous administration (1 mg/kg) in rat; assay type: ADME, organism-based; conditions: in vivo, read-out: Vdss; method in brief: as §1
[9] = Terminal half life after intravenous administration (1 mg/kg) in rat; assay type: ADME, organism-based; conditions: in vivo; method in brief: as §1
[10] = Area under curve in Rat at a oral dose of 5 mg/kg; assay type: ADME, organism-based; design: dose 5 mg/kg, route oral; conditions: in vivo; method in brief: as §1
[11] = Oral Bioavailability after intravenous administration (1 mg/kg) in rat; assay type: ADME, organism-based; conditions: in vivo, 5 mg/kg, in the assay text read “oral administration (5 mg/kg)” for “intravenous administration (1 mg/kg)”; method in brief: as §1
[12] = Terminal half life in Rat at a oral dose of 5 mg/kg; assay type: ADME, organism-based; design: dose 5 mg/kg, route oral; conditions: in vivo; method in brief: as §1
[13] = Plasma clearance after intravenous administration (1 mg/kg) in rat; assay type: ADME, organism-based; conditions: read-out: Clp (converted); method in brief: as §1
[14] = Area under curve after intravenous administration (1 mg/kg) in rat; assay type: ADME, organism-based; conditions: in vivo; method in brief: as §1
MAP kinase p38 [15] = molecular target: T1, MAP kinase p38; assay: Inhibitory activity against p38 kinase (40 ng/well) was determined in mouse; method in brief: as §2

Row | metabolised [1] [%] | bioavailability [2] [%] | EC50 [3] [nM] | SMILES | also measured
1 | 54.1 | 6 | 33 | COc1cccc(Nc2nccc(-c3[nH]c([C@H]4OC[C@](C)(C(=O)N5CCOCC5)CO4)nc3-c3ccc(F)cc3)n2)c1 | 
2 | 92 |  | 70 | C[C@]1(C(=O)N2CCOCC2)CO[C@H](c2nc(-c3ccc(F)cc3)c(-c3ccnc(NCc4cccs4)n3)[nH]2)OC1 | 
3 | 8.1 |  |  | CNc1nccc(-c2[nH]c([C@H]3OC[C@](C)(C(=O)N4CCOCC4)CO3)nc2-c2ccc(F)cc2)n1 | inhibition at 0.3 µM [4]: 38%
4 | 44.6 |  | 62 | C[C@]1(C(=O)N2CCOCC2)CO[C@H](c2nc(-c3ccc(F)cc3)c(-c3ccnc(NCc4ccc(F)cc4)n3)[nH]2)OC1 | 
5 | 3.5 |  |  | C[C@]1(C(=O)N2CCOCC2)CO[C@H](c2nc(-c3ccc(F)cc3)c(-c3ccnc(NCCC(=O)O)n3)[nH]2)OC1 | inhibition at 0.3 µM [4]: 6%
6 |  |  | > 10000 | C[C@]1(C(=O)N2CCOCC2)CO[C@H](c2nc(-c3ccc(F)cc3)c(-c3ccnc(NCC(=O)O)n3)[nH]2)OC1 | 
7 | 18 |  | 319 | C[C@]1(C(=O)N2CCOCC2)CO[C@H](c2nc(-c3ccc(F)cc3)c(-c3ccnc(NCCO)n3)[nH]2)OC1 | 
8 |  | 15 | 54 | COCCCNc1nccc(-c2[nH]c([C@H]3OC[C@](C)(C(=O)N4CCOCC4)CO3)nc2-c2ccc(F)cc2)n1 | IC50 (MAP kinase p38 [5]): 7 nM
9 | 87 |  | 69 | C[C@]1(C(=O)N2CCOCC2)CO[C@H](c2nc(-c3ccc(F)cc3)c(-c3ccnc(NCC4CC4)n3)[nH]2)OC1 | 
10 |  |  | 124 | CCCNc1nccc(-c2[nH]c([C@H]3OC[C@](C)(C(=O)N4CCOCC4)CO3)nc2-c2ccc(F)cc2)n1 | 
11 |  |  | 41 | C[C@]1(C(=O)N2CCOCC2)CO[C@H](c2nc(-c3ccc(F)cc3)c(-c3ccnc(Nc4ccncc4)n3)[nH]2)OC1 | 
12 | 43.6 | 29 | 60 | C[C@]1(C(=O)N2CCOCC2)CO[C@H](c2nc(-c3ccc(F)cc3)c(-c3ccnc(NC4CC4)n3)[nH]2)OC1 | Cmax [6]: 620 ng/mL; Tmax [7]: 0.5 h; Vd [8]: 1.2 L/kg; half-life [9]: 1.2 h; AUC [10]: 1390 ng·h/mL; bioavailability [11]: 48%; IC50 (MAP kinase p38 [5]): 9 nM; half-life [12]: 1.4 h; clearance [13]: 30 mL/min/kg; AUC [14]: 580 ng·h/mL
13 | 99 |  |  | C[C@]1(C(=O)N2CCOCC2)CO[C@H](c2nc(-c3ccc(F)cc3)c(-c3ccnc(N4CCCCC4)n3)[nH]2)OC1 | inhibition at 0.3 µM [4]: 26%
14 | 18 |  |  | CN(C)CCCNc1nccc(-c2[nH]c([C@H]3OC[C@](C)(C(=O)N4CCOCC4)CO3)nc2-c2ccc(F)cc2)n1 | inhibition at 0.3 µM [4]: 27%
15 | 23.9 | 1 | 49 | COc1ccc(CNc2nccc(-c3[nH]c([C@H]4OC[C@](C)(C(=O)N5CCOCC5)CO4)nc3-c3ccc(F)cc3)n2)cc1 | 
16 | 29 |  | 570 | CN(C)CCNc1nccc(-c2[nH]c([C@H]3OC[C@](C)(C(=O)N4CCOCC4)CO3)nc2-c2ccc(F)cc2)n1 | 
17 | 68 | 24 | 12 | C[C@]1(C(=O)N2CCOCC2)CO[C@H](c2nc(-c3ccc(F)cc3)c(-c3ccnc(NCc4ccccc4)n3)[nH]2)OC1 | IC50 (MAP kinase p38 [5]): 5 nM
18 | 17.6 |  |  | C[C@]1(C(=O)N2CCOCC2)CO[C@H](c2nc(-c3ccc(F)cc3)c(-c3ccnc(N)n3)[nH]2)OC1 | inhibition at 0.3 µM [4]: 39%
19 | 81 |  | 10 | C[C@@H](Nc1nccc(-c2[nH]c([C@H]3OC[C@](C)(C(=O)N4CCOCC4)CO3)nc2-c2ccc(F)cc2)n1)c1ccccc1 | 
20 |  |  | 231 | C[C@]1(C(=O)N2CCOCC2)CO[C@H](c2nc(-c3ccc(F)cc3)c(-c3ccnc(Nc4cccnc4)n3)[nH]2)OC1 | 
21 |  | 2 | 57 | C[C@]1(C(=O)N2CCOCC2)CO[C@H](c2nc(-c3ccc(F)cc3)c(-c3ccnc(NCCCO)n3)[nH]2)OC1 | 
22 | 25 | 25 | 45 | C[C@]1(C(=O)N2CCOCC2)CO[C@H](c2nc(-c3ccc(F)cc3)c(-c3ccnc(NCc4ccccn4)n3)[nH]2)OC1 | 
23 | 71 | 10 | 1.5 | C[C@H](Nc1nccc(-c2[nH]c([C@H]3OC[C@](C)(C(=O)N4CCOCC4)CO3)nc2-c2ccc(F)cc2)n1)c1ccccc1 | 
24 | 89.1 |  | 110 | C=CCNc1nccc(-c2[nH]c([C@H]3OC[C@](C)(C(=O)N4CCOCC4)CO3)nc2-c2ccc(F)cc2)n1 | 
25 |  |  |  | C[C@]1(C(=O)N2CCOCC2)CO[C@H](c2nc(-c3ccc(F)cc3)c(-c3ccnc(NCCC#N)n3)[nH]2)OC1 | inhibition at 0.3 µM [4]: 28%
26 | 40.7 |  |  | CN(C)c1nccc(-c2[nH]c([C@H]3OC[C@](C)(C(=O)N4CCOCC4)CO3)nc2-c2ccc(F)cc2)n1 | inhibition at 0.3 µM [4]: 8%
27 | 51 | 29 | 54 | C[C@]1(C(=O)N2CCOCC2)CO[C@H](c2nc(-c3ccc(F)cc3)c(-c3ccnc(Nc4ccccc4)n3)[nH]2)OC1 | IC50 (MAP kinase p38 [15]): 16 nM
28 | 98.6 |  | 24 | C[C@]1(C(=O)N2CCOCC2)CO[C@H](c2nc(-c3ccc(F)cc3)c(-c3ccnc(NC4CCCCC4)n3)[nH]2)OC1 | 
